Eleven compounds from ChEMBL document CHEMBL3108689, “Stilbenes as κ-selective, non-nitrogenous opioid receptor antagonists” (J Nat Prod, 2014) can be followed below.

Experiment [1] is filed under the species Homo sapiens. The experiment can be described thus: Selectivity ratio of Ke(app) for human Mu opioid receptor to ratio of Ke(app) for human kappa opioid receptor.
Experiment [2] is filed under the species Homo sapiens. The experiment can be described thus: Selectivity ratio of Ke(app) for human delta opioid receptor to ratio of Ke(app) for human kappa opioid receptor.
The target in experiment [3] is Delta-type opioid receptor (Homo sapiens) (UniProt P41143). As to the kind of experiment: Competitive antagonist activity against human delta opioid receptor overexpressed in CHO cells assessed as inhibition of DPDPE-stimulated [35S]GTP-gamma-S binding by liquid scintillation counting. The format is functional, cell-based. In outline: (§1)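 CHO cells overexpressing human μ, δ or κ opioid receptor; membrane homogenates (20–40 μg protein) incubated 1 h at room temperature with 0.1 nM [35S]GTP-γ-S and 1 μM GDP in 50 mM HEPES pH 7.4, in duplicate. Agonist concentration–response curves run with or without one test-compound concentration (screen at 10 μM). Filtration, scintillation counting, normalized to basal; EC50 by four-parameter logistic; Ke = [L]/(DR − 1).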
Background: Binding of GTPγS marks nucleotide exchange on a G protein.

The target in experiment [4] is Mu-type opioid receptor (Homo sapiens) (UniProt P35372). As to the kind of experiment: Competitive antagonist activity against human Mu opioid receptor overexpressed in CHO cells assessed as inhibition of DAMGO-stimulated [35S]GTP-gamma-S binding by liquid scintillation counting. The class given is functional, cell-based. A digest of the protocol:
as §1

For experiment [5], the target named is Kappa-type opioid receptor (Homo sapiens) (UniProt P41145). The experiment can be described thus: Competitive antagonist activity against human kappa opioid receptor overexpressed in CHO cells assessed as inhibition of U69,593-stimulated [35S]GTP-gamma-S binding by liquid scintillation counting. The format is functional, cell-based. A digest of the protocol: as §1

Consider `COc1cc(/C=C/c2cc(O)c(O)c(CC=C(C)C)c2)c(C/C=C(\C)CCC=C(C)C)c(OC)c1`, for which the Ratio in experiment [1] and in experiment [2] was more than 67 throughout. Further, the Ke in experiment [3] was more than 10 µM; in experiment [4], more than 10 µM; in experiment [5] it was 0.15 µM.

With `CC(C)=CCc1c(O)cc(/C=C/c2ccc(O)cc2)cc1O`, the Ke in experiment [3], in experiment [4] and in experiment [5] was more than 10 µM throughout.

In the case of `COc1cc(/C=C/c2ccc(OC)c(O)c2CC=C(C)C)c(C/C=C(\C)CCC=C(C)C)c(OC)c1`, the Ke in experiment [3], in experiment [4] and in experiment [5] was more than 10 µM throughout.

For `CC(C)=CCC/C(C)=C/Cc1c(O)cc(O)cc1/C=C/c1ccc(O)c(O)c1CC=C(C)C`, the Ratio in experiment [1] is 2.9; in experiment [2], 14.5. The Ke in experiment [3] amounted to 2.9 µM; in experiment [4] it was 0.57 µM; in experiment [5] it was 0.2 µM.

With `CC(C)=CCC/C(C)=C/Cc1c(O)cc(/C=C/c2ccc(O)c(O)c2)cc1O`, the Ke in experiment [3], in experiment [4] and in experiment [5] was more than 10 µM in each case.

Regarding `COc1cc(/C=C/c2ccc(OC)c(OC)c2)c(C/C=C(\C)CCC=C(C)C)c(OC)c1`, the Ke in experiment [3], in experiment [4] and in experiment [5] was more than 10 µM each time.

Consider `CC(C)=CCc1c(O)cc(/C=C/c2ccc(O)c(O)c2)cc1O`, for which the Ke in experiment [3], in experiment [4] and in experiment [5] was more than 10 µM in each case.

With `COc1cc(/C=C/c2ccc(OC)c(OC)c2CC=C(C)C)c(C/C=C(\C)CCC=C(C)C)c(OC)c1`, the Ke in experiment [3], in experiment [4] and in experiment [5] was more than 10 µM in each case.

For `COc1cc(/C=C/c2ccc(O)c(O)c2)c(C/C=C(\C)CCC=C(C)C)c(OC)c1`, the Ke in experiment [3], in experiment [4] and in experiment [5] was more than 10 µM in each case.

`CC(C)=CCC/C(C)=C/CC/C(C)=C/Cc1c(O)cc(/C=C/c2ccc(O)cc2)cc1O`: the Ratio in experiment [1] is 0.33; in experiment [2] it was 0.67. Moreover, the Ke in experiment [3] turned out to be 6 µM; in experiment [4] it was 3 µM; in experiment [5], 9 µM.

Take `CC(C)=CCC/C(C)=C/Cc1c(O)cc(O)cc1/C=C/c1ccc(O)c(O)c1`: the Ke in experiment [3], in experiment [4] and in experiment [5] was more than 10 µM in each case.
